Measured values taken from ChEMBL document CHEMBL4627246, “Pyroglutamide-Based P2X7 Receptor Antagonists Targeting Inflammatory Bowel Disease” (J Med Chem, 2020).
Calls of active or inactive are those of the source. Unless noted, no cut-off for these calls is given here.

Tests used:
[1] = target: T1, P2X purinoceptor 1 (Homo sapiens) (UniProt P51575); experiment: Antagonist activity at P2X1 receptor in human platelet assessed as inhibition of thrombin-induced platelet aggregation at 10 '-5 to 10^-6 mol/L pretreated with compound and LPS/BzATP for 10 mins followed by thrombin addition and measured for 8 mins by aggregometry analysis; type: cell-based
T1 sequence (whole entry): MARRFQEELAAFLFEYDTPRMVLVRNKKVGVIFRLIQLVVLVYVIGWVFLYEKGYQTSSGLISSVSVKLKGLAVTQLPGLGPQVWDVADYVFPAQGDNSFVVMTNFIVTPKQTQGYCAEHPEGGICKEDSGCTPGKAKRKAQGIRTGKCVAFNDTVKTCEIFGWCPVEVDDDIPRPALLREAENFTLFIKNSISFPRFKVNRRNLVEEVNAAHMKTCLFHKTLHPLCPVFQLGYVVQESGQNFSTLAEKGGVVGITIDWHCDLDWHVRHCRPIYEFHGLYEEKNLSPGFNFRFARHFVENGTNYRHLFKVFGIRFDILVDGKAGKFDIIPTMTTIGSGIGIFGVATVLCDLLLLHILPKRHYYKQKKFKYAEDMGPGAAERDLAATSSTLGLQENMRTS

P2X purinoceptor 7 = target: T2, P2X purinoceptor 7 (Homo sapiens, UniProt Q99572); experiment: Displacement of [3H]-A804598 from human P2X7 expressed in human HEK293 cell membrane incubated for 1 hr by microplate scintillation counting method; type: cell membranes
T2 sequence (Q99572 whole entry): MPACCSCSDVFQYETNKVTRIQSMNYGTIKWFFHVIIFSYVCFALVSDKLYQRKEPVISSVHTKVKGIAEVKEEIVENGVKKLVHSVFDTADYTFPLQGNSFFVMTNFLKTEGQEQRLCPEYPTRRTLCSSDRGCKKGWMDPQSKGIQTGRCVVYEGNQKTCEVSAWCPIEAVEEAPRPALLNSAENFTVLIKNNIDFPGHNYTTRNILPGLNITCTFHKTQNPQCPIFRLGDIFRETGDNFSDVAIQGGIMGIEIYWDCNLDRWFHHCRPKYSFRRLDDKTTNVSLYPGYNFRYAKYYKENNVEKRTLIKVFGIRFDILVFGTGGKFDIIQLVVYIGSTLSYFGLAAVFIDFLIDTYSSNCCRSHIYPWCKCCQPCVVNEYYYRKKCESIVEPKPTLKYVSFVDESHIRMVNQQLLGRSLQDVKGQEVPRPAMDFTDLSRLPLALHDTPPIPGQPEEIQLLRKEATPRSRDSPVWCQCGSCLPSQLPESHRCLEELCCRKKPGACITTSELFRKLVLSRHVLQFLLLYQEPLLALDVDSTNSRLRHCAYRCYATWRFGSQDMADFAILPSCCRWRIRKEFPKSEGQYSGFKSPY

[2] = target: T3, P2X purinoceptor 7 (Homo sapiens) (UniProt Q99572); experiment: Antagonist activity at P2X7 receptor in human THP-1 cells assessed as inhibition of LPS and BzATP-induced IL-1beta production at 10^-6 mol/L pretreated with compound followed by LPS/BzATP addition and measured after 2 to 6 hrs by ELISA; type: cell-based; settings: TDE = time-dependent effect
T3 sequence (whole entry): T2 sequence (Q99572 whole entry)
How it was run: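 PMA (100nM)-differentiated THP-1 macrophages (RPMI 1640, 10% FCS), 10^6 cells, pretreated with antagonist at […], then challenged with LPS 10 μmol/L and BzATP 70 μmol/L at 37 °C, 5% CO2; IL1β measured by ELISA, including the 6 h point; mean ± SD, P<0.05 significant.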

[3] = Drug metabolism in mouse measured after 40 mins; type: ADME; settings: read-out: Drug metabolism
[4] = target: T3, P2X purinoceptor 7 (Homo sapiens); experiment: Antagonist activity at P2X7 receptor in human THP-1 cells assessed as inhibition of LPS and BzATP-induced IL-1beta production at 10^-5 mol/L pretreated with compound followed by LPS/BzATP addition and measured after 2 to 6 hrs by ELISA; type: cell-based
How it was run: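 THP-1 monocytes grown in RPMI 1640 + 10% FCS, differentiated to macrophages with PMA (100nM); 10^6 cells pretreated with antagonist at 10^-5 mol/L, then exposed to LPS 10 μmol/L plus BzATP 70 μmol/L at 37 °C, 5% CO2; IL1β quantified by ELISA in samples at 2, 4 and 6 h; mean ± SD, significance P<0.05.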

[5] = Metabolic stability in human liver microsomes assessed as half life at 0.2 mg/ml incubated for 60 mins by UPLC/MS-MS analysis; type: ADME, Microsome
[6] = Metabolic stability in human hepatocytes; type: ADME, cell-based, Hepatocyte
[7] = target: T3, P2X purinoceptor 7 (Homo sapiens); experiment: Antagonist activity at P2X7R in human THP1 cells assessed as inhibition of LPS and BzATP-induced ROS production at 10^-6mol/L pretreated with compound followed by LPS/BzATP addition and measured after 5 hrs by kinetic chemiluminescence based fluorometric analysis; type: cell-based; settings: THP-1
How it was run: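 Differentiated THP-1 macrophages (10^5 cells, RPMI 1640 + 10% FBS) pretreated with antagonist at 10^-6 mol/L before LPS (10 μmol/L) and BzATP (70 μmol/L), 37 °C, 5% CO2; ROS detected as luminol (50 μM)/horseradish peroxidase (50 μg/mL) chemiluminescence on a fluorometer; H2O2 without cells as positive control.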

[8] = Solubility of compound in saline at 1mg/ml; type: physicochemical; settings: buffer
[9] = target: T3, P2X purinoceptor 7 (Homo sapiens); experiment: Inhibition of human P2X7 expressed in human HEK293 cells assessed as reduction in BzATP-stimulated TO-PRO-3 incorporation at 10 uM preincubated with compound and TO-PRO-3 for 15 mins prior to BzATP addition and measured after 1 hr by Fluo-3AM dye based flow cytometry relative to control; type: cell-based
How it was run: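 HEK-293 cells overexpressing human P2RX7 loaded with Fluo-3 AM, then incubated with TO-PRO-3 (large pore uptake) and propidium iodide (viability) plus compound (10⁻⁵ M single point) for 15 min before BzATP 100 µM. After 1 h, flow cytometry; percentage of Fluo-3/TO-PRO-3 double-positive cells calculated. Mean of n ≥ 2 with positive control.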

[10] = target: T3, P2X purinoceptor 7 (Homo sapiens); experiment: Antagonist activity at P2X7R in human THP1 cells assessed as inhibition of LPS and BzATP-induced ROS production at 10^-5 mol/L pretreated with compound followed by LPS/BzATP addition and measured up to 5 hrs by kinetic chemiluminescence based fluorometric analysis; type: cell-based; settings: THP-1
How it was run: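 PMA-differentiated THP-1 macrophages (10^5 cells) in RPMI 1640 + 10% FBS pretreated with antagonist at 10^-5 mol/L, then LPS 10 μmol/L plus BzATP 70 μmol/L at 37 °C, 5% CO2; horseradish peroxidase (50 μg/mL) and luminol (50 μM) mixture added, chemiluminescence read on a fluorometer; cell-free H2O2 serves as positive control.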

[11] = Metabolic stability in human liver microsomes assessed as intrinsic clearance at 0.2 mg/ml incubated for 60 mins by UPLC/MS-MS analysis; type: ADME, Microsome; settings: read-out: CLH
HEK293 = experiment: Cytotoxicity against human HEK293 cells assessed as reduction in cell viability at 10^-5 mol/L incubated for 72 hrs; type: cell-based; settings: hek293, 72 h, 10 µM
How it was run: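 Wild-type and P2RX7-transfected HEK293 cells exposed to compound for 72 hours; viability compared against untreated control.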

In the case of `O=C(NCc1ccc(Cl)cc1Cl)[C@@H]1CCC(=O)N1c1cccs1`, the Activity [1] is reported as “inactive”, the IC50 (P2X purinoceptor 7) is reported as 720 nM and the Ki (P2X purinoceptor 7) is reported as 147 nM. The inhibition [2] was “Tde”, the metabolised at 40 min [3] was 100% and the inhibition [4] was “Active”. For the same molecule, the half-life [5] was 1.5 min, the Stability [6] was “Unstable” and the inhibition [7] was “Active”. The solubility [8] was “Insoluble”, the inhibition [9] was 98% and the inhibition [10] was “Active”. The microsomal CLint [11] was 1070 µL/min/mg and the Activity (HEK293) was “Non-Toxic”.
For `O=C1N[C@H](C(=O)NCc2ccc(Cl)cc2Cl)C/C1=C/NCc1ccc(Cl)cc1Cl`, the inhibition [9] was 0%.
For `O=C(NCc1ccc(Cl)cc1Cl)[C@@H]1CCC(=O)N1Cc1ccc(Cl)cc1`, the inhibition [9] was 0%.
`CN(C)/C=C1\C[C@H]2C(=O)N(/C(=C/N(C)C)c3ccncc3)C(N(C)C)N2C1=O` (some centres undefined) gave an inhibition [9] of 0%.
In the case of `O=C(NCc1ccc(Cl)cc1Cl)[C@@H]1CCC(=O)N1C(c1ccccc1)c1ccccc1`, the inhibition [9] is reported as 0%.
For `CN1C(=O)CC[C@H]1C(=O)NCc1cc(C(F)(F)F)ccc1Cl`, the inhibition [9] was 0%.
Work on `COc1ccc(CN2C(=O)[C@@H]3C/C(=C\N(C)C)C(=O)N3C2N(C)C)c(OC)c1` (some centres undefined) yielded an inhibition [9] of 0%.
In the case of `O=C(NCc1ccccc1)[C@@H]1CCC(=O)N1Cc1ccc(Cl)cc1Cl`, the inhibition [9] is reported as 0%.
`COc1ccc(CNC(=O)[C@@H]2CCC(=O)N2Cc2ccc(Cl)cc2Cl)c(OC)c1` showed an inhibition [9] of 0%.
In the case of `O=C(NCc1ccc(Cl)cc1Cl)[C@@H]1CCC(=O)N1c1nccs1`, the Activity [1] is reported as “inactive”, the IC50 (P2X purinoceptor 7) is reported as 2380 nM and the Ki (P2X purinoceptor 7) is reported as 489 nM. The inhibition [2] was “Tde”, the metabolised at 40 min [3] was 93% and the inhibition [4] was “Active”. For the same molecule, the half-life [5] was 7.5 min, the Stability [6] was “Unstable” and the solubility [8] was “Insoluble”. The inhibition [9] was 83%, the inhibition [10] was “Active” and the microsomal CLint [11] was 253 µL/min/mg. For the same molecule, the Activity (HEK293) was “Non-Toxic”.
In the case of `COc1ccc(NC(=O)[C@@H]2CCC(=O)N2)cc1OC`, the inhibition [9] is reported as “inactive”.
With `O=C(NCc1ccc(Cl)cc1Cl)[C@@H]1CCC(=O)N1c1ccccc1` the Stability [6] was “Unstable” and the inhibition [9] was 50%.
For `COc1ccc(NC(=O)[C@@H]2C/C(=C\N(C)C)C(=O)N2)cc1`, the inhibition [9] was 0%.
Molecule `CCCCCCN1C(=O)[C@@H]2CCC(=O)N2C1N(C)C` (some centres undefined) has an inhibition [9] of 0%.
For `Cc1ccc(NC(=O)[C@@H]2CCC(=O)N2c2ccccc2)cc1`, the inhibition [9] was 0%.
In the case of `O=C(NCc1ccc(Cl)cc1Cl)[C@@H]1COC(=O)N1c1cccs1`, the Activity [1] is reported as “inactive”, the IC50 (P2X purinoceptor 7) is reported as 15100 nM and the Ki (P2X purinoceptor 7) is reported as 3110 nM. The inhibition [2] was “Tde”, the metabolised at 40 min [3] was 100% and the inhibition [4] was “Active”. The half-life [5] was 1.4 min, the solubility [8] was “Insoluble” and the inhibition [9] was 80%. For the same molecule, the inhibition [10] was “Active”, the microsomal CLint [11] was 663 µL/min/mg and the Activity (HEK293) was “Non-Toxic”.
`O=C(NCC1CCCCC1)[C@@H]1CCC(=O)N1c1ccccc1` showed an inhibition [9] of 0%.
Molecule `O=C(NCc1ccccc1Cl)[C@@H]1CCC(=O)N1Cc1ccc(Cl)cc1` has an inhibition [9] of 0%.
`N#Cc1ccc(N2C(=O)CC[C@H]2C(=O)NCc2ccc(Cl)cc2Cl)cc1` showed an inhibition [9] of 0%.
Molecule `O=C1N[C@H](C(=O)NCc2ccc(Cl)cc2Cl)C/C1=N\O` (stereo in doubt) has an inhibition [9] of 52%.
In the case of `CN1C(=O)CC[C@H]1C(=O)NCc1cccc(C(F)(F)F)c1Cl` [GSK1482160], the IC50 (P2X purinoceptor 7) is reported as 332 nM, the Ki (P2X purinoceptor 7) is reported as 68 nM and the inhibition [2] is reported as “Tde”. The metabolised at 40 min [3] was 4.4%, the inhibition [4] was “Active” and the half-life [5] was 800 min. For the same molecule, the Stability [6] was “Stable”, the solubility [8] was “Insoluble” and the inhibition [9] was 98%. For the same molecule, the inhibition [10] was “Active” and the microsomal CLint [11] was 2.8 µL/min/mg.
With `O=C(NCCc1ccccc1)[C@@H]1CCC(=O)N1Cc1ccc(Cl)cc1Cl` the inhibition [9] was 0%.
